Test results taken from ChEMBL document CHEMBL3124798, “Convenient one-pot synthesis, anti-mycobacterial and anticancer activities of novel benzoxepinoisoxazolones and pyrazolones” (Eur J Med Chem, 2014).
Converted amounts (≈) assume the structure as drawn. The source made the active and inactive calls. No cut-off for these calls is given here.

Tests used:
DU-145 = assay: Cytotoxicity against human DU145 cells after 48 hrs by MTT assay; type: functional, cell-based
Procedure, shortened: (§1)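 Cells taken from T75 flasks/90 mm dishes when sub-confluent, trypsinized and seeded at 5000–10000 cells/well according to doubling time. Test compounds added after 18 h at four concentrations, in triplicate wells. Incubation 48 h, then MTT (5 mg/mL) for 60 min at 37 °C and the bound dye solubilized. Percent growth taken against control wells. IC50 read from dose-response curves; three independent experiments, mean ± SD.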

HeLa [1] = assay: Cytotoxicity against human HeLa cells after 48 hrs by MTT assay; type: functional, cell-based; procedure, shortened: as §1
A549 = assay: Cytotoxicity against human A549 cells after 48 hrs by MTT assay; type: functional, cell-based; procedure, shortened: as §1
[2] = test system: Mycolicibacterium smegmatis; assay: Antimycobacterial activity against Mycobacterium smegmatis MC2 155 ATCC 14468 after 32 hrs by broth microdilution method; type: functional
Procedure, shortened: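 M. smegmatis MC² 155 grown overnight to mid-log in Middlebrook 7H9 (0.2% glycerol, 0.1% Tween-80, 10% ADS) at 37 °C, subcultured to OD600 ≈0.3, then diluted 1:1000 into 96-well plates. Final compound levels were […]. Incubated 32 h at 37 °C, turbidity read at OD600, triplicates. GI50 was derived from % growth inhibition. INH/rifampicin positive controls, DMSO and medium-only controls.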

HEK293 = assay: Cytotoxicity against HEK293 cells after 48 hrs by MTT assay; type: cell-based, Homo sapiens; procedure, shortened: as §1
HeLa [3] = assay: Induction of apoptosis in human HeLa cells assessed as activation of caspase-3 using Ac-DEVD-AMC as substrate at 10 to 25 uM after 48 hrs by fluorescence assay relative to control; type: functional
Procedure, shortened: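 HeLa cells treated 48 h with compound or DMSO, then lysed in 50 mM HEPES, 5 mM CHAPS, 5 mM DTT, pH 7.5. Lysate incubated with Ac-DEVD-AMC in 20 mM HEPES pH 7.5, 0.1% CHAPS, 2 mM EDTA, 5 mM DTT for 2 h at 37 °C. AMC read at ex/em 380/460 nm and normalized to Bradford protein. Activity expressed as treated relative to mock-treated. Doxorubicin used as positive control.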

HeLa [4] = assay: Ratio of IC50 for HEK293 cells to IC50 for human HeLa cells
HeLa [5] = assay: Induction of apoptosis in human HeLa cells assessed as activation of caspase-9 using Ac-DEVD-AMC as substrate at 10 to 25 uM after 48 hrs by fluorescence assay relative to control; type: functional
[6] = Homo sapiens, HeLa, 48 h, read-out: IC50
[7] = Homo sapiens, A549, 48 h, read-out: IC50
[8] = Homo sapiens, HEK293, 48 h, read-out: IC50
[9] = Homo sapiens, DU-145, 48 h, read-out: IC50

Compound	IC50 (DU-145; du-145)	IC50 (HeLa [1]; [6]) [µM]	IC50 (A549; [7]) [µM]	GI50 [2]	IC50 (HEK293; [8]) [µM]	IC50 (DU-145; [9]) [µM]	fold change (FC) (HeLa [3])	GI50 ([2]; MC2 155 ATCC 14468, 32 h) [µg/mL]	Ratio IC50 (HeLa [4])	fold change (FC) (HeLa [5])	IC50 (HeLa [1]; hela)	IC50 (HEK293; hek293)	IC50 (A549; a549)
COc1ccc2c(c1)C=C1C(=O)N(c3ccc(Br)cc3)N=C1CO2	Not Active	180	33.3	inactive	161	–	–	–	–	–	–	–	–
O=C1ON=C2COc3ccc(Br)cc3C=C12	–	10.1	49.1	–	48.2	28.8	<=40	28.5 (≈ 102 µM)	4	20	–	–	–
O=C1ON=C2COc3ccc(-c4ccccc4)cc3C=C12	–	9.03	29.7	–	39.2	28.9	<=40	9.1 (≈ 32.8 µM)	4	20	–	–	–
Cc1ccc(N2N=C3COc4ccccc4C=C3C2=O)cc1C	Not Active	–	84.3	–	–	–	–	19.4 (≈ 63.6 µM)	–	–	Not Active	Not Active	–
COc1ccc2c(c1)C=C1C(=O)ON=C1CO2	–	10.1	46.5	inactive	47.7	33.6	<=40	–	4	20	–	–	–
O=C1C2=Cc3cc(-c4ccccc4)ccc3OCC2=NN1c1ccccc1	Not Active	–	117	inactive	–	–	–	–	–	–	Not Active	Not Active	–
Cc1ccc(N2N=C3COc4ccccc4C=C3C2=O)cc1	–	–	–	–	–	152	–	49.3 (≈ 170 µM)	–	–	Not Active	Not Active	Not Active
O=C1C2=Cc3ccccc3OCC2=NN1c1ccc(Cl)cc1	–	–	215	inactive	–	89.4	–	–	–	–	Not Active	Not Active	–
O=C1C2=Cc3ccccc3OCC2=NN1c1cccc(F)c1	–	190	179	inactive	–	97	–	–	–	–	–	Not Active	–
Cc1ccccc1N1N=C2COc3ccccc3C=C2C1=O	–	109	–	inactive	154	63.9	–	–	–	–	–	–	Not Active
O=C1C2=Cc3cc(-c4ccccc4)ccc3OCC2=NN1c1ccc(Br)cc1	–	–	118	inactive	–	140	–	–	–	–	Not Active	Not Active	–
Cc1cccc(N2N=C3COc4ccccc4C=C3C2=O)c1	Not Active	–	–	inactive	–	–	–	–	–	–	Not Active	Not Active	Not Active
COc1ccc2c(c1)C=C1C(=O)N(c3ccccc3)N=C1CO2	Not Active	167	–	–	–	–	–	15.7 (≈ 51.1 µM)	–	–	–	Not Active	Not Active
O=C1C2=Cc3ccccc3OCC2=NN1c1ccc(F)cc1	Not Active	–	–	–	–	–	–	38.7 (≈ 132 µM)	–	–	Not Active	Not Active	Not Active
COc1ccc(N2N=C3COc4ccccc4C=C3C2=O)cc1	–	166	133	inactive	–	67.5	–	–	–	–	–	Not Active	–
O=C1C2=Cc3cc(Br)ccc3OCC2=NN1c1ccccc1	–	–	–	–	–	123	–	11.9 (≈ 33.5 µM)	–	–	Not Active	Not Active	Not Active
O=C1C2=Cc3ccccc3OCC2=NN1c1ccc(Br)cc1	–	–	–	inactive	–	117	–	–	–	–	Not Active	Not Active	Not Active
O=C1C2=Cc3cc(Br)ccc3OCC2=NN1c1ccc(Br)cc1	Not Active	–	–	inactive	–	–	–	–	–	–	Not Active	Not Active	Not Active
O=C1C2=Cc3ccccc3OCC2=NN1c1ccccc1	Not Active	–	–	–	–	–	–	23.2 (≈ 83.9 µM)	–	–	Not Active	Not Active	Not Active
O=C1ON=C2COc3ccccc3C=C12	–	85	–	–	–	84.8	–	21.4 (≈ 106 µM)	–	–	–	Not Active	Not Active
COc1ccc2c(c1)C=C1C(=O)N(c3ccc(C)cc3)N=C1CO2	–	129	199	inactive	138	117	–	–	–	–	–	–	–
CO[C@H]1/C=C/O[C@@]2(C)Oc3c(C)c(O)c4c(O)c(c(/C=N/N5CCN(C)CC5)c(O)c4c3C2=O)NC(=O)/C(C)=C\C=C\[C@H](C)[C@H](O)[C@@H](C)[C@@H](O)[C@@H](C)[C@H](OC(C)=O)[C@@H]1C [RIFAMPIN]	–	–	–	–	–	–	–	1.04 (≈ 1.26 µM)	–	–	–	–	–
COc1cccc2c1C(=O)c1c(O)c3c(c(O)c1C2=O)C[C@@](O)(C(=O)CO)C[C@@H]3O[C@H]1C[C@H](N)[C@H](O)[C@H](C)O1 [DOXORUBICIN]	–	6.94	7.47	–	7.41	8.19	–	–	–	–	–	–	–
O=C1C2=Cc3ccccc3OCC2=NN1c1cccc(Cl)c1	Not Active	–	244	inactive	–	–	–	–	–	–	Not Active	Not Active	–
Cc1ccc(N2N=C3COc4ccc(-c5ccccc5)cc4C=C3C2=O)cc1	–	185	–	–	149	78.2	–	34 (≈ 92.8 µM)	–	–	–	–	Not Active
NNC(=O)c1ccncc1 [ISONIAZID]	–	–	–	–	–	–	–	7.94 (≈ 57.9 µM)	–	–	–	–	–
Cc1ccc(N2N=C3COc4ccc(Br)cc4C=C3C2=O)cc1	Not Active	–	163	–	–	–	–	42.4 (≈ 115 µM)	–	–	Not Active	Not Active	–
